This is a sample that favours compounds with a hit; in the whole collection about 3.8% have one here.
Xi reactivation = activators of X-chromosome reactivation in mouse fibroblasts | XiGFP mouse fibroblasts, % GFP-positive cells imaging, 3 d; cells co-treated with 5-aza-dC sensitizer; scaled so ellipticine positive control = 100% | activation, % at 7.58 µM | 360,000 compounds, 0.055% hits | AID 743238;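 active = mean normalized replicate activation at least 10% and every replicate at or above 10%; inconclusive = only one of the two criteria met; inactive = mean below 10% and not all replicates reach 10%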;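 note: 0% = median of on-plate neutral control wells and 100% = ellipticine 6 µM median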
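Assay system: SV40-immortalized XiGFP fibroblast cells, line 68-5-11; buffer or medium: DMEM plus 5-aza-dC sensitizer; compound: one concentration, pinned; timing: compounds 3 days, fix/stain 15 min at room temperature; benchmarks: positive control ellipticine, 6 µM final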
FN deposit inh = fibronectin deposition inhibition. AH1F fibroblasts, Alexa488-fibronectin deposition fluorescence, overnight. inhibition, % at 12.6 µM. 350,000 compounds, 0.086% hits;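 active = mean inhibition across replicates of 30% or more, regardless of how many single replicates reach that level; inconclusive = mean under 30% yet at least half of replicates reach 30%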;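 note: positive control wells lacked labelled fibronectin entirely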
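Measured by – fluorescence 485/525 nm · System – AH1F fibroblast monolayer, labelled fibronectin deposition · Amount – 10000 cells per well · Buffer or medium – serum-reduced DMEM (2% serum) · Doses – single dose, pinned · Also added – fluorescent fibronectin at 24 nM final · Schedule – 1 h cell attachment, overnight exposure to compound and label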
FGF22 binding = FGF22 (human) thermal shift binding; activity (Tm shift, normalised), % at 9.99 µM; 340,000 compounds, 1.5% hits; Q9HCT0; recombinant FGF22 thermal shift, SYPRO orange fluorescence; percent of sucrose octasulfate shift, DMSO zero;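 active = mean Tm shift, scaled 0 neutral to 100 positive control, at about 1.3% or above, every replicate too, limit read from the data; inconclusive = no clear call, values can overlap the other calls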
Target sequence (Q9HCT0 whole entry, looked up): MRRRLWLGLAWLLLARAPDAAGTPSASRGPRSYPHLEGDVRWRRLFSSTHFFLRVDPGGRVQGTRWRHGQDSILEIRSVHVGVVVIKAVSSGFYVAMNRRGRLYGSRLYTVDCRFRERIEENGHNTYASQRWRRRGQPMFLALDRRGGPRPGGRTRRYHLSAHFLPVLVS
ARNT-TACC3 inh = disruptors of human ARNT/TACC3 interaction | Q9Y6A5 | AlphaScreen His-ARNT PAS-B/GST-TACC3 binding, luminescence; TACC3 fragment carries E629A point mutation | inhibition, % at 9.99 µM | 390,000 compounds, 0.66% hits | AID 623870;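 active = mean inhibition of replicates at least 50% and at least half of replicates each reaching 50%; inconclusive = half or more replicates reach 50% but mean below 50%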;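 note: 0% = complete ARNT plus TACC3 wells and 100% = ARNT alone without TACC3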
DENV2 CPE = DENV2-induced cell death inhibition; CPE inhibition, % at 9.99 µM; DENV2-infected cells, cytopathic effect rescue, plate reader; 350,000 compounds, 1.7% hits; in the data active = CPE inhibition above about 20%, passing the limit was not always enough; inconclusive = no clear call, values can overlap the other calls; tested in BHK-21 cells;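 note: 0% = median of neutral control wells and 100% = median of positive control wells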
SIRT5 block = inhibitors of human sirtuin-5 desuccinylase. AID 652115. Purified SirT5, succinyl-peptide AMC, trypsin-coupled fluorescence. Q9NXA8. inhibition, % at 15 µM. 330,000 compounds, 1.1% hits; in the data active = inhibition above about 15%; inconclusive = no clear call, values can overlap the other calls
Target sequence (Q9NXA8 whole entry, looked up): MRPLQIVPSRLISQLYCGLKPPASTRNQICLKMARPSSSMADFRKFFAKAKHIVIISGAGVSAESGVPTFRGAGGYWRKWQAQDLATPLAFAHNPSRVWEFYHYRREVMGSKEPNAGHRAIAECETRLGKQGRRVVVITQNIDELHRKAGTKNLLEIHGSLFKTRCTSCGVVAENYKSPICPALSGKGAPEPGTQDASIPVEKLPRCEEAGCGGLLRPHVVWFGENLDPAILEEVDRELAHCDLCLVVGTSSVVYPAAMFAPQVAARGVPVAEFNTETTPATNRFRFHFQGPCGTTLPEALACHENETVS
Active calls of the source: *.

For C[C@@H]1CN([C@@H](C)CO)C(=O)c2cc(NC(=O)Nc3cccc4ccccc34)ccc2O[C@@H](C)CCCCO[C@@H]1CN(C)S(=O)(=O)c1ccc(F)cc1 the results were Xi reactivation 0, FN deposit inh -12, FGF22 binding 0, ARNT-TACC3 inh 15, DENV2 CPE 21* and SIRT5 block -2.
Screening C[C@@H]1CCCCO[C@H](CN(C)Cc2ccncc2)[C@H](C)CN([C@H](C)CO)C(=O)c2cc(NS(=O)(=O)c3ccc(Cl)cc3)ccc2O1 returned Xi reactivation 0, FN deposit inh 1, FGF22 binding 0, ARNT-TACC3 inh 3, DENV2 CPE -9 and SIRT5 block 4.
`COc1ccc2[nH]c(CN3CCN(CC(C)C)C(CCO)C3)c(C)c2c1` (configuration not stated) gave Xi reactivation 0, FN deposit inh -4, FGF22 binding 43*, ARNT-TACC3 inh -13, DENV2 CPE 5 and SIRT5 block 2.
CCC(=O)NC(=S)NNC(=O)c1ccc(O)cc1 was read as Xi reactivation 0, FGF22 binding 0, ARNT-TACC3 inh 75*, DENV2 CPE 0 and SIRT5 block 0.
`CCc1nnc(NS(=O)(=O)c2ccc(NC(=O)/C=C/c3ccccc3Cl)cc2)s1` gave Xi reactivation 0, FN deposit inh -3, FGF22 binding 1.8*, ARNT-TACC3 inh 2, DENV2 CPE -1 and SIRT5 block 11.
`O=C(COC(=O)/C=C/c1cccc(Br)c1)NC1CCCC1` gave Xi reactivation 0, FN deposit inh 0, FGF22 binding 0, DENV2 CPE -12 and SIRT5 block -2.
For COc1ccc(NC(=O)N(C)C[C@H]2OCCCC[C@@H](C)Oc3ccc(NS(C)(=O)=O)cc3C(=O)N([C@H](C)CO)C[C@@H]2C)cc1 the results were Xi reactivation 0, FGF22 binding 0, ARNT-TACC3 inh -9, DENV2 CPE -7 and SIRT5 block 7.
Screening CCOc1ccc(NC(=O)Nc2cc(-c3ccccc3)sc2C(=O)OC)cc1 returned Xi reactivation 0, FN deposit inh 3, FGF22 binding 0, ARNT-TACC3 inh 5, DENV2 CPE 5 and SIRT5 block 16*.
`Cc1ccc(S(=O)(=O)Nc2ccc3c(c2)C(=O)N([C@H](C)CO)C[C@H](C)[C@@H](CN(C)S(=O)(=O)c2ccc(Cl)cc2)OCCCC[C@H](C)O3)cc1` gave Xi reactivation 0, FN deposit inh -8, FGF22 binding 31*, ARNT-TACC3 inh -3 and DENV2 CPE 37*.
For CN(C)CCCN1c2ccccc2Sc2ccc3ccccc3c21 the results were Xi reactivation 1, FN deposit inh -4, FGF22 binding 0, ARNT-TACC3 inh 6, DENV2 CPE 43* and SIRT5 block -1.
For C[C@H]1CN([C@@H](C)CO)S(=O)(=O)c2ccc(-c3cccnc3)cc2O[C@@H]1CN(C)Cc1cncnc1 the results were Xi reactivation 0, FN deposit inh -8, FGF22 binding 0, ARNT-TACC3 inh 1, DENV2 CPE 9 and SIRT5 block -3.
Screening CC(C)[C@@H](C)NC(=O)N(C)C[C@H]1OCc2ccccc2-c2c(n(C)c3ccccc23)C(=O)N([C@@H](C)CO)C[C@H]1C returned Xi reactivation 1, FN deposit inh 15, FGF22 binding 0, ARNT-TACC3 inh 6, DENV2 CPE 7 and SIRT5 block -1.
O=C(C[C@@H]1CC[C@@H]2[C@H](COC[C@H](O)CN2CC2CCOCC2)O1)N1CCOCC1 was read as Xi reactivation 0, FN deposit inh 3, FGF22 binding 1, DENV2 CPE 102* and SIRT5 block 2.
For OCC[C@H]1C[C@@H](O)[C@H](O)[C@]2(Cc3ccccc3CCO2)O1 the results were Xi reactivation 0, FN deposit inh -4, FGF22 binding 0, ARNT-TACC3 inh -24, DENV2 CPE 47* and SIRT5 block -6.
`Nc1ccc2cc3[nH]c4cc(N)ccc4c3nc2c1` gave Xi reactivation 63*, FN deposit inh -425, FGF22 binding 0, ARNT-TACC3 inh -3 and DENV2 CPE 3.
`CCS(=O)(=O)N1CCCCN2[C@H](C1)[C@@H](c1ccc(C#Cc3ccccc3OC)cc1)[C@@H]2CO` gave Xi reactivation 0, FGF22 binding 1, ARNT-TACC3 inh 3, DENV2 CPE 40* and SIRT5 block -1.
For CC(C)(C)N1NC2(CCCCC2)NC1=S the results were Xi reactivation 0, FN deposit inh -6, FGF22 binding 43*, ARNT-TACC3 inh -3, DENV2 CPE 4 and SIRT5 block 0.
O=C(c1cccnc1)N1CCCCN2[C@H](CO)[C@@H](c3ccc(C#Cc4ccccn4)cc3)[C@H]2C1 was read as Xi reactivation 0, FGF22 binding 0, ARNT-TACC3 inh 9, DENV2 CPE 20* and SIRT5 block 2.
For CCOC(=O)C1=C(C)Nc2ccccc2N=C1NC(=O)Cc1ccc(OC)cc1 the results were ARNT-TACC3 inh 0.
`COc1ccc([Si](C)(C)[C@H]2[C@H](CCO)O[C@@]3(C(=O)N(Cc4cccc(NC(=O)[C@H](C)O)c4)c4ccccc43)[C@@H]2C)cc1` gave FGF22 binding 2.9*, ARNT-TACC3 inh 17, DENV2 CPE -6 and SIRT5 block 3.
`c1ccc(-c2noc(CCC3CCCC3)n2)cc1` gave Xi reactivation 0, FN deposit inh -8, FGF22 binding 0, ARNT-TACC3 inh -15, DENV2 CPE -5 and SIRT5 block 0.
Screening Cc1noc(C)c1S(=O)(=O)Nc1ccc2c(c1)C(=O)N([C@@H](C)CO)C[C@H](C)[C@@H](CN(C)S(=O)(=O)c1c(C)noc1C)OCCCC[C@H](C)O2 returned Xi reactivation 0, FN deposit inh -1, FGF22 binding 0, ARNT-TACC3 inh -2, DENV2 CPE 9 and SIRT5 block 9.
Cc1ccsc1CN(C)C(=O)CN1C(=O)NC2(CCCc3ccccc32)C1=O (configuration not stated) was read as Xi reactivation 0, FN deposit inh 0, FGF22 binding 0, ARNT-TACC3 inh -3, DENV2 CPE -2 and SIRT5 block 3.
COc1ccc(S(=O)(=O)N(C)C[C@@H]2Oc3ccc(NS(=O)(=O)c4ccc(Cl)cc4)cc3CC(=O)N([C@@H](C)CO)C[C@@H]2C)cc1 was read as Xi reactivation -1, FN deposit inh -7, FGF22 binding 0, ARNT-TACC3 inh 11 and DENV2 CPE 64*.
`CCOC(=O)CC1C(=O)NCCN1Cc1cccs1` (configuration not stated) gave Xi reactivation 0, FN deposit inh -10, FGF22 binding 43*, ARNT-TACC3 inh -8, DENV2 CPE -16 and SIRT5 block 0.

High-throughput results from PubChem BioAssay.
